Experimental findings from ChEMBL document CHEMBL1127430, “Novel zinc chelators which inhibit the binding of HIV-EP1 (HIV enhancer binding protein) to NF-kappa B recognition sequence” (J Med Chem, 1994) are described below.

Test [1] deals with Zinc finger protein 40 (Homo sapiens) (UniProt P15822). Briefly: Inhibition of human DNA binding to HIV-EP1 (enhancer binding protein) at 1.0 mM concentration.
The target is the same in test [2]. As to conditions: 4.0 mM.
Test [3] shares this target. The test is described as follows: Inhibition of human DNA binding to HIV-EP1 (enhancer binding protein) at 0.01 mM concentration.
Test [4] shares this target. Briefly: Inhibition of human DNA binding to HIV-EP1 (enhancer binding protein) at 0.7 mM concentration.
Test [5] shares this target. Briefly: Inhibition of human DNA binding to HIV-EP1 (enhancer binding protein) at 0.7 mM concentration and 2.1 mM of ZnSO4. Put shortly:
(§1)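 Same HIV-EP1 κB-site binding assay: protein with ligand and poly(dI-dC), 30 min at room temperature, in H2O-CH3OH (96:4), then labelled κB oligonucleotide. ZnSO4 at the stated level was introduced either during or after the ligand inhibition reaction. Read-out is percentage of HIV-EP1 bound to DNA.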

Test [6] shares this target. Briefly: Inhibition of human DNA binding to HIV-EP1 (enhancer binding protein) at 0.05 mM concentration.
Test [7] has the same target. The test is described as follows: Inhibition of human DNA binding to HIV-EP1 (enhancer binding protein) at 0.7 mM concentration and 0.7 mM of ZnSO4. Put shortly:
as §1

Test [8] shares this target. The test is described as follows: Inhibition of human DNA binding to HIV-EP1 (enhancer binding protein) at 0.1 mM concentration.
For test [9] the target is unchanged. Briefly: Inhibition of human DNA binding to HIV-EP1 (enhancer binding protein) at 0.4 mM concentration.

Zinc finger protein 40 (Homo sapiens), sequence (P15822 whole entry, looked up): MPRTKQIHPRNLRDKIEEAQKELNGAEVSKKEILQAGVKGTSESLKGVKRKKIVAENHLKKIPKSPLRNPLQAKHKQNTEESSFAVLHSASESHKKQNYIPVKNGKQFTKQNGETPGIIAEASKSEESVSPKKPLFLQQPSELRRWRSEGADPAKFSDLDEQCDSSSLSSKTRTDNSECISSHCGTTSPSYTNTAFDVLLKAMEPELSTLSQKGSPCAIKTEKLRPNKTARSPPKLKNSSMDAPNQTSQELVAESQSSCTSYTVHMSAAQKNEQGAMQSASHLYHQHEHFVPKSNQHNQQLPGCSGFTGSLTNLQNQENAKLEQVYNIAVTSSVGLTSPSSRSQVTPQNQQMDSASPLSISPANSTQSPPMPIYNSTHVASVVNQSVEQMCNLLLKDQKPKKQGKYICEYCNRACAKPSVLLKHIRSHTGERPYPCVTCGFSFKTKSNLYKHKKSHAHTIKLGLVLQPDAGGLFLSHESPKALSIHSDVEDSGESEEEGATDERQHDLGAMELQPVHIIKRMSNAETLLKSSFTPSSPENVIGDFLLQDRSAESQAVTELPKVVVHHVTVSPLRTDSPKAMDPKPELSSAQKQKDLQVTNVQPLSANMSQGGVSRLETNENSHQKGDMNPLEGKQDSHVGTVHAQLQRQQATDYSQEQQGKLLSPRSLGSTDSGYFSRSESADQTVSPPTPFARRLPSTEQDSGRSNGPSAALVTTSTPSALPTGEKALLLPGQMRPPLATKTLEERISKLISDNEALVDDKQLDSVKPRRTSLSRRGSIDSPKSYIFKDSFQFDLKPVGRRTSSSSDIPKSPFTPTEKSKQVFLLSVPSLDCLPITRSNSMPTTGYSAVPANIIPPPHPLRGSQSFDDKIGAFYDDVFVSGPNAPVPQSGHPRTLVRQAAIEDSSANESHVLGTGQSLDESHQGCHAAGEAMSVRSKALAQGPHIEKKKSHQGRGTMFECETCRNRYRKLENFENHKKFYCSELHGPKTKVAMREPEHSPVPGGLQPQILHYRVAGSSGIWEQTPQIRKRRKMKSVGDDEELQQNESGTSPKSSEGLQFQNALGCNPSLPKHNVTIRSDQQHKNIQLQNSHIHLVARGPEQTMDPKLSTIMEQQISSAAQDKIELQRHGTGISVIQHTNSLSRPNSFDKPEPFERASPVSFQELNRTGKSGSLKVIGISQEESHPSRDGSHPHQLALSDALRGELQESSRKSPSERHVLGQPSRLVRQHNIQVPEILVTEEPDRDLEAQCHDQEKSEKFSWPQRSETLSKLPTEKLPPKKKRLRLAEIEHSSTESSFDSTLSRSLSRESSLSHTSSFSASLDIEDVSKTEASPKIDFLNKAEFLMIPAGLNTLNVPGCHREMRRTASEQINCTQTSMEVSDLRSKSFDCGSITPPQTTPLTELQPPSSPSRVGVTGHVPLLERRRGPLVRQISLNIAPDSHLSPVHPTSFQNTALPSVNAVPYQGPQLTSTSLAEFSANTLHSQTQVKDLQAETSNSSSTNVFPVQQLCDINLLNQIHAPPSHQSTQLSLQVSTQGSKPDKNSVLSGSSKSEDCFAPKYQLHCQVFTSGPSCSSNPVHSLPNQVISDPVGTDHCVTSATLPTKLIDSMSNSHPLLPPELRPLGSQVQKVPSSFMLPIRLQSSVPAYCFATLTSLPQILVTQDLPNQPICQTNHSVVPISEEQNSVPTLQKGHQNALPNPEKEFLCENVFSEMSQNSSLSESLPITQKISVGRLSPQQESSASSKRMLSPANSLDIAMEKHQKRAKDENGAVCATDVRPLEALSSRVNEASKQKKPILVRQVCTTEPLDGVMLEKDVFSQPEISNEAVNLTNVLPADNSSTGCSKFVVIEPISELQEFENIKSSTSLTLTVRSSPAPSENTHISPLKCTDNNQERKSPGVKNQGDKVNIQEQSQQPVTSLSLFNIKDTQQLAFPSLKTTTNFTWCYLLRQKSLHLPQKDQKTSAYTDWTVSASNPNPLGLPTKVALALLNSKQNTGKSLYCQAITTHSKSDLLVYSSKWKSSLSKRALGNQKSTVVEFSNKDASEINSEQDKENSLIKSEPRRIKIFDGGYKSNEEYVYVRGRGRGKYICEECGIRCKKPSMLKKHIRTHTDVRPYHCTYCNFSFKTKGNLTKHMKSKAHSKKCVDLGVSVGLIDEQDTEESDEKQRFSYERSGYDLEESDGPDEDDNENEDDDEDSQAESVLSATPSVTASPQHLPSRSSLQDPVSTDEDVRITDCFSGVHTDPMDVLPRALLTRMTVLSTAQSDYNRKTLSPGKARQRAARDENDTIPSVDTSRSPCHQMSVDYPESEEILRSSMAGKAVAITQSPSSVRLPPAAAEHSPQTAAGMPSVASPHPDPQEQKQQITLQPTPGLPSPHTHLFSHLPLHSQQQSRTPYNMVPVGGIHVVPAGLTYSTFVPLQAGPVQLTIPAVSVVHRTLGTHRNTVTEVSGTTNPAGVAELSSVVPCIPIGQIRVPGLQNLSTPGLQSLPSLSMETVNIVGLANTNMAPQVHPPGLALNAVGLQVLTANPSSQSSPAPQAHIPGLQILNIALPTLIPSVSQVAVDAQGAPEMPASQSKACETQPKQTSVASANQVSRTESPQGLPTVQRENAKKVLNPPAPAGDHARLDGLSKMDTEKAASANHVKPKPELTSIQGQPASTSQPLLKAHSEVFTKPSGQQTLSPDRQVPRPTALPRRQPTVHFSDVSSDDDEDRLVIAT

As for `O=C(O)CN(CCN(CC(=O)O)CC(=O)O)CC(=O)O`, the Binding in test [1] is 33%; in test [2], 16%.

Consider `COC(=O)[C@H](Cc1c[nH]cn1)NCc1cc(N(C)C)cc(CN[C@@H](Cc2c[nH]cn2)C(=O)OC)n1`, for which the Binding amounted to 0% in test [1]; 100% in [3]; 0% in [4]; 100% in test [5]; 81% in test [6]; 100% in test [7]. Also, the Binding was determined as 68% in test [8] and 4% in test [9].
